Assay [1] has as its system L6. Nature of the assay: Potentiation of insulin-stimulated 2-[3H]-deoxyglucose uptake in rat L6 cells at 10 uM treated for 16 hrs followed by incubation for 3 hrs in serum free medium and insulin stimulation for 20 mins by scintillation counting analysis. It counts as functional, cell-based. In a few lines: (§1)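 Cells (L6 myotubes, 3T3-L1 adipocytes or HepG2 hepatic cells) treated with compound (10 µM) for 16 h, last 3 h serum-free, with or without insulin (100 nM, 20 min) before glucose uptake. Reported as fold stimulation over basal control; mean ± SE of three independent experiments, each in triplicate.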

For assay [2], the target named is 5'-AMP-activated protein kinase catalytic subunit alpha-1 (Rattus norvegicus) (UniProt P54645). Nature of the assay: Effect on AMPK-alpha phosphorylation at Thr-172 residue in rat L6 cells at 10 uM after 16 hrs by immunoblot analysis. It counts as cell-based. Summed up:
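L6 myotubes exposed to compound (10 µM) for 16 h, then lysed; western blot for phospho-AMPK (Thr-172), quantified by densitometry relative to total AMPK. Mean ± SEM of three independent experiments.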
(In general: In western blotting, separated proteins are transferred to a membrane and probed.)

Assay [3] relates to L6. Nature of the assay: Increase in 2-[3H]-deoxyglucose uptake in rat L6 cells at 10 uM after 16 hrs by scintillation counting analysis relative to lupeol. In kind it is functional.
Another assay concerns HepG2. Nature of the assay: Potentiation of insulin-stimulated 2-[3H]-deoxyglucose uptake in human HepG2 cells at 10 uM treated for 16 hrs followed by incubation for 3 hrs in serum free medium and insulin stimulation for 20 mins by scintillation counting analysis. In kind it is functional, cell-based. In a few lines: as §1
The subject of the next assay is 3T3-L1. Nature of the assay: Potentiation of insulin-stimulated 2-[3H]-deoxyglucose uptake in mouse 3T3L1 cells at 10 uM treated for 16 hrs followed by incubation for 3 hrs in serum free medium and insulin stimulation for 20 mins by scintillation counting analysis. It counts as functional, cell-based. In a few lines: as §1
The target of assay [4] is T1, Solute carrier family 2, facilitated glucose transporter member 4 (Rattus norvegicus) (UniProt P19357).
T1 sequence (whole entry): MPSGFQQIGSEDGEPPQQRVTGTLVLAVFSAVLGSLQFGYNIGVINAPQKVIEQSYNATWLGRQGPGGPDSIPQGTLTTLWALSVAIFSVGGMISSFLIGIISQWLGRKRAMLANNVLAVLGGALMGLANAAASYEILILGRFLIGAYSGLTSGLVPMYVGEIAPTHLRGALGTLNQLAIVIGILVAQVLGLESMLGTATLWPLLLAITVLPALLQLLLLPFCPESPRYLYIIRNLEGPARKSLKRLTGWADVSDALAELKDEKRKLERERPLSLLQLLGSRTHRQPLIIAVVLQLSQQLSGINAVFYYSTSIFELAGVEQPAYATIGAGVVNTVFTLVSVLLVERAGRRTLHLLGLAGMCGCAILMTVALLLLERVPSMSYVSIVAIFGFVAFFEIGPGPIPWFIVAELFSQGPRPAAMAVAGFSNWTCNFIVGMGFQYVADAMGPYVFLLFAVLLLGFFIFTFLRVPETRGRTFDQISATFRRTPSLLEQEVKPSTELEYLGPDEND
Nature of the assay: Induction of GLUT4 translocation to cell surface in rat L6-GLUT4myc cells at 10 uM treated for 16 hrs followed by incubation for 3 hrs in serum free medium and insulin stimulation for 20 mins. In kind it is cell-based. Summed up:
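L6-GLUT4myc myotubes given compound (10 µM) for 16 h, the final 3 h in serum-free medium; a subset stimulated with insulin (100 nM) for 20 min before measuring surface GLUT4myc. Fold over basal control; mean ± SE, three independent experiments in triplicate.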

For assay [5], the system named is L6. Nature of the assay: Increase in 2-[3H]-deoxyglucose uptake in rat L6 cells after 16 hrs by scintillation counting analysis. It counts as functional, cell-based. Summed up: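 Dose–response in L6 myotubes: vehicle (DMSO) or compound at 5, 10, 25 µM for 16 h before glucose uptake measurement; rosiglitazone 10 µM as positive control. Expressed as fold stimulation over control; mean ± SE of three independent experiments, each in triplicate.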

For assay [6], the system named is L6. Nature of the assay: Increase in 2-[3H]-deoxyglucose uptake in rat L6 cells at 10 uM after 16 hrs by scintillation counting analysis (reference value: 0%). In kind it is functional.

Activity calls are given as the source filed them. The calls are words filed in the database; no cut-off is given here.

Sequence of 5'-AMP-activated protein kinase catalytic subunit alpha-1 (Rattus norvegicus) (P54645 whole entry): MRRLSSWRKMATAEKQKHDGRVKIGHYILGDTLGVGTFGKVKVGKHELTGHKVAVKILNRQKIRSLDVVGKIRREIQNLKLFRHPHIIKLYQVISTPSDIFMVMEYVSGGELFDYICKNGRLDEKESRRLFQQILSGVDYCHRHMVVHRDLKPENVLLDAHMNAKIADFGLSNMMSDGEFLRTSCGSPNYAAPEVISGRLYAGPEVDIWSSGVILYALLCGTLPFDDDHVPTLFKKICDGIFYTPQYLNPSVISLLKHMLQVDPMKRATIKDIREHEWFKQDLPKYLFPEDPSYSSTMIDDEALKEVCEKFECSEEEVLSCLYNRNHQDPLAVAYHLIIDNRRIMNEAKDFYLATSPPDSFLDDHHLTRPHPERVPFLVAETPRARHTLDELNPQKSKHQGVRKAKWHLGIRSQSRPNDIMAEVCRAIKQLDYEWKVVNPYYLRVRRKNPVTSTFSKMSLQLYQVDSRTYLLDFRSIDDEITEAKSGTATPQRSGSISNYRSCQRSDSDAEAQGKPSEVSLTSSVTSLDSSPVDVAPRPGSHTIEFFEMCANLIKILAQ

What is called EC50 is the concentration at which the effect is half-maximal. Low readings indicate higher potency in that assay, high ones lower potency in that assay. Turning to `C=C(C=O)[C@@H]1CC[C@]2(C)CC[C@]3(C)[C@H](CC[C@@H]4[C@@]5(C)CC[C@H](OC(C)=O)C(C)(C)[C@@H]5CC[C@]43C)[C@@H]12`, the result (with L6 [1]; in the assay with HepG2; in the assay on 3T3-L1; in assay [4]) was Active. For the same molecule, the outcome in assay [2] was inactive. Also, the “fold change (FC)” value in the assay with L6 [3] is reported as 4.5. Also, the Activity entry was “Dose-dependent effect” in the assay with L6 [5] and 114.1% in the assay with L6 [6]. This molecule also returned an EC50 in the assay on L6 [5] of 5.2 µM.

The record behind these values is ChEMBL document CHEMBL3286380, “Design and synthesis of lupeol analogues and their glucose uptake stimulatory effect in L6 skeletal muscle cells” (Bioorg Med Chem Lett, 2014).
